Assay results as given in ChEMBL document CHEMBL1133719, “Synthesis and preliminary biological evaluations of CC-1065 analogues: effects of different linkers and terminal amides on biological activity” (J Med Chem, 2000).
“And” between values parts separate entries of the source, which are not always exact repeats. Equal entries are not always repeated.

Tests used:
DU-145 = assay: Cytotoxicity against NCI tumor panel, DU145 prostate cancer cell line; format: functional, cell-based; details: Homo sapiens
How it was run: (§1)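 NCI cell-line panel screen run by the National Cancer Institute; sulforhodamine B (SRB) readout after 48-h drug incubation.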

SNB-19 = assay: Cytotoxicity against NCI tumor panel, SNB-19 CNS cancer cell line; format: functional, cell-based; details: Homo sapiens
How it was run: (§2)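 Performed by NCI with the sulforhodamine B (SRB) method on its human tumour cell panel, using a 48-h drug incubation.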

IGROV-1 = assay: Cytotoxicity against NCI tumor panel, IGROV1 ovarian cancer cell line; format: functional, cell-based; details: Homo sapiens; how it was run: as §2
MDA-MB-435 = assay: Cytotoxicity against NCI tumor panel, MDA-MB-435 breast cancer cell line; format: functional, cell-based; details: Homo sapiens; how it was run: as §2
Mus musculus [1] = assay: Antitumor activity was tested in mice and percent increase of life span at a dose of 100 ug/kg was reported; format: functional
How it was run: (§3)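 B16BL6 cells were cultured as monolayers, and 10⁶ cells were injected ip on day 0 into female BDF1 mice (4-6 weeks, 8 per group). Drug in dimethylacetamide was diluted in DMA/Cremophor/water (1:5:44) and 0.1 mL given ip on days 1, 5 and 9. %ILS came from median survival of dying animals; 90-day survivors were counted; mean weight change covered days 1-10.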

U-251 = assay: Cytotoxicity against NCI tumor panel, U251 CNS cancer cell line; format: functional, cell-based; details: Homo sapiens; how it was run: as §2
SK-MEL-2 = assay: Cytotoxicity against NCI tumor panel,SK-MEL2 melanoma cancer cell line; format: functional, cell-based; details: Homo sapiens; how it was run: as §2
Mus musculus [2] = species on record: Mus musculus; assay: Hematological effects in female CDF1 mice at the dose of 50 ug, in red blood cells; format: functional
How it was run: (§4)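 Non-tumor-bearing female CDF1 mice, 10 per group. Drugs were dissolved in DMSO, diluted in 30% DMSO/0.5% glucose, and given as a single ip dose on day 1 (doses per kg). Blood was sampled on day 27 for WBC, platelet, RBC and MCHC counts. Values are medians of 10 mice.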

MDA-N = assay: Cytotoxicity against NCI tumor panel, MDA-N breast cancer cell line; format: functional, cell-based; details: Homo sapiens; how it was run: as §2
HOP-62 = assay: Cytotoxicity against NCI tumor panel, HOP-62 non small-cell lung cancer cell line; format: functional, cell-based; details: Homo sapiens; how it was run: as §1
Mus musculus [3] = species on record: Mus musculus; assay: Antitumor activity in mice bearing B16BL6 melanoma; survivors for 90 days was reported
SF-268 = assay: Cytotoxicity against NCI tumor panel, SF-268 CNS cancer cell line; format: functional, cell-based; details: Homo sapiens; how it was run: as §2
CCRF-CEM = assay: Cytotoxicity against NCI tumor panel, CCRF-CEM leukemia cell line; format: functional, cell-based; details: Homo sapiens; how it was run: as §1
NCI-H522 = assay: Cytotoxicity against NCI tumor panel, NCI-H522 non small-cell lung cancer cell line; format: functional, cell-based; details: Homo sapiens; how it was run: as §2
SK-MEL-5 = assay: Cytotoxicity against NCI tumor panel, SKMEL-5 melanoma cancer cell line; format: functional, cell-based; details: Homo sapiens; how it was run: as §2
Mus musculus [4] = species on record: Mus musculus; assay: Body weight change between days 0 and the day when the animal weight was the lowest; format: functional
How it was run: (§5)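 Male BDF1 mice, 4-6 weeks old, 6 per group, were given 10⁵ L1210 cells ip on day 0. Drug in DMF was diluted in 30% DMSO/0.5% glucose and given ip on days 1, 5 and 9. %ILS = (T/C − 1) × 100 on median survival of dying animals only; 30-day survivors noted separately. Group weight change was taken from day 0 to the lowest-weight day.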

Mus musculus [5] = species on record: Mus musculus; assay: Mice bearing B16BL6 leukemia at a dose 100; format: functional; details: in the assay text read “melanoma” for “leukemia”
How it was run: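 Female BDF1 mice (4-6 weeks old, 8 per group) were inoculated ip with 10⁶ B16BL6 melanoma cells on day 0. Drugs in dimethylacetamide were diluted in DMA:Cremophor:water (1:5:44) and given ip at 0.1 mL on days 1, 5 and 9 (doses per kg). Read-outs were %ILS = (T/C − 1) × 100 on median survival of dying animals only, mean body weight change from day 1 to day 10 (g/mouse), and 90-day survivors.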

TK-10 = assay: Cytotoxicity against NCI tumor panel, TK10 renal cancer cell line; format: functional, cell-based; details: Homo sapiens; how it was run: as §2
KM12 = assay: Cytotoxicity against NCI tumor panel, KM12 colon cancer cell line; format: functional, cell-based; details: Homo sapiens; how it was run: as §2
[6] = Minimal drug concentration necessary to inhibit incorporation of [3H]thymidine in U937 Leukemia cells; format: functional, cell-based, Homo sapiens
SF-295 = assay: Cytotoxicity against NCI tumor panel, SF-295 CNS cancer cell line; format: functional, cell-based; details: Homo sapiens; how it was run: as §2
NCI-H460 = assay: Cytotoxicity against NCI tumor panel, NCI-H460 non small-cell lung cancer cell line; format: functional, cell-based; details: Homo sapiens; how it was run: as §2
HCT-15 = assay: Cytotoxicity against NCI tumor panel, HCT-15 colon cancer cell line; format: functional, cell-based; details: Homo sapiens; how it was run: as §1
Mus musculus [7] = species on record: Mus musculus; assay: Mean body weight change
K562 = assay: Cytotoxicity against NCI tumor panel, K-562 leukemia cell line; format: functional, cell-based; details: Homo sapiens; how it was run: as §2
MOLT-4 = assay: Cytotoxicity against NCI tumor panel, MOLT-4 leukemia cell line; format: functional, cell-based; details: Homo sapiens; how it was run: as §2
SN12C = assay: Cytotoxicity against NCI tumor panel, SN12C renal cancer cell line; format: functional, cell-based; details: Homo sapiens; how it was run: as §2
T47D = assay: cytotoxicity against NCI tumor panel, T-47D breast cancer cell line; format: functional, cell-based; details: Homo sapiens; how it was run: as §2
Mus musculus [8] = assay: Antitumor activity was tested in mice and percent increase of life span at a dose of 25 ug/kg was reported; format: functional
Mus musculus [9] = assay: Antitumor activity in BDF1 male mice bearing L1210 Leukemia at a dose of 25 ug/kg; survivors for 30 days was reported; format: functional; how it was run: as §5
MDA-MB-231 = assay: Cytotoxicity against NCI tumor panel, MDA-MB-231/ATCC breast cancer cell line; format: functional, cell-based; details: Homo sapiens; how it was run: as §2
Mus musculus [10] = assay: Antitumor activity in mice bearing B16BL6 melanoma at a dose of 100 ug/kg; survivors for 90 days was reported; format: functional; how it was run: as §3
RPMI-8226 = assay: Cytotoxicity against NCI tumor panel, RPMI-8226 leukemia cell line; format: functional, cell-based; details: Homo sapiens; how it was run: as §2
HCC 2998 = assay: Cytotoxicity against NCI tumor panel, HCC_2998 colon cancer cell line; format: functional, cell-based; details: Homo sapiens; how it was run: as §1
HOP-92 = assay: Cytotoxicity against NCI tumor panel, HOP-92 non small-cell lung cancer cell line; format: functional, cell-based; details: Homo sapiens; how it was run: as §1
UACC-62 = assay: Cytotoxicity against NCI tumor panel, UACC-62 melanoma cancer cell line; format: functional, cell-based; details: Homo sapiens; how it was run: as §2
UO-31 = assay: Cytotoxicity against NCI tumor panel, U031 renal cancer cell line; format: functional, cell-based; details: Homo sapiens; how it was run: as §2
Mus musculus [11] = assay: Antitumor activity in mice bearing L1210 Leukemia at a dose of 30 ug/kg; survivors for 60 days was reported; format: functional
How it was run: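 Female CDF1 mice, 10 per group, got 100 L1210 cells ip on day 0. Drug in DMSO was diluted with 30% DMSO in 0.5% glucose and dosed ip on days 1, 5 and 9. Long-term (60-day) survivors are given as percent of the group.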

Mus musculus [12] = assay: Haematological effects in mice dose administered intraperitoneally; format: functional; how it was run: as §4
Mus musculus [13] = species on record: Mus musculus; assay: Mean corpuscular haemoglobin concentration; format: functional
How it was run: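 Non-tumour-bearing female CDF1 mice, 10 per group. Drug was dissolved in DMSO, diluted in 30% DMSO/0.5% glucose, and given as a single ip dose on day 1. Blood was sampled on day 27 for WBC, platelet, RBC and MCHC measurements. Values are medians of 10 mice, with saline or vehicle controls.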

A549 = assay: Cytotoxicity against NCI tumor panel, A-549/ATCC non small-cell lung cancer cell line; format: functional, cell-based; details: Homo sapiens; how it was run: as §1
HT-29 = assay: Cytotoxicity against NCI tumor panel, HT-29 colon cancer cell line; format: functional, cell-based; details: Homo sapiens; how it was run: as §2
CAKI-1 = assay: Cytotoxicity against NCI tumor panel, CAKI-1 renal cancer cell line; format: functional, cell-based; details: Homo sapiens; how it was run: as §1

Structure (SMILES): CC(=O)Nc1ccc2[nH]c(C(=O)Nc3ccc4[nH]c(C(=O)N5CC(CCl)c6c5cc(O)c5ccccc65)cc4c3)cc2c1 (stereo not drawn)
- IC50 (DU-145): 0.982 nM
- IC50 (SNB-19): 2.59 nM
- IC50 (IGROV-1): 1.01 nM
- IC50 (MDA-MB-435): 1.86 nM
- ILS at 0.1 mg/kg (Mus musculus [1]): 91%
- IC50 (U-251): 0.719 nM
- IC50 (SK-MEL-2): 2.11 nM
- RBC (Mus musculus [2]): 8.72 10e6 ul-1
- IC50 (MDA-N): 2.22 nM
- IC50 (HOP-62): 1.25 nM
- No. of survivors (Mus musculus [3]): 0
- IC50 (SF-268): 0.212 nM
- IC50 (CCRF-CEM): 3.14 nM
- IC50 (NCI-H522): 0.238 nM
- IC50 (SK-MEL-5): 1.11 nM
- Weight (Mus musculus [4]): 23%
- Dose (Mus musculus [5]): 0.1 mg/kg
- IC50 (TK-10): 3.13 nM
- IC50 (KM12): 1.78 nM
- IC50 [6]: 0.4 nM
- IC50 (SF-295): 2.64 nM
- IC50 (NCI-H460): 1.48 nM
- IC50 (HCT-15): > 10 nM
- Weight (Mus musculus [7]): 16%
- IC50 (K562): 3.76 nM
- IC50 (MOLT-4): 0.375 nM
- IC50 (SN12C): 3.01 nM
- IC50 (T47D): 1.68 nM
- ILS (Mus musculus [8]): 67% and 107%
- No. of survivors (Mus musculus [9]): 0
- IC50 (MDA-MB-231): 5.97 nM
- No. of survivors (Mus musculus [10]): 1
- IC50 (RPMI-8226): 8.98 nM
- IC50 (HCC 2998): 4.03 nM
- IC50 (HOP-92): 2.11 nM
- IC50 (UACC-62): 0.419 nM
- IC50 (UO-31): 4.05 nM
- % survivors (Mus musculus [11]): 40%
- Dose (Mus musculus [12]): 0.05 mg/kg
- MCHC (Mus musculus [13]): 36.7 g/dL
- IC50 (A549): 1.49 nM
- IC50 (HT-29): 1.34 nM
- IC50 (CAKI-1): 4.27 nM
